The source of these data is ChEMBL document CHEMBL3286292, “Synthesis and antimicrobial activity of amine linked bis- and tris-heterocycles” (2014).

What all share (type): functional
For assay [1], the system named is Pseudomonas aeruginosa. The assay is described as follows: Antibacterial activity against Pseudomonas aeruginosa assessed as growth inhibition at 50 ug/well after 24 hrs by agar well diffusion method. The settings on record: for zone of inhibition at 50 µg/disc: read-out: DIZ. The essentials: (§1)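 Agar well diffusion on […] swabbed with a 24 h broth culture. Samples were dissolved in DMSO and loaded at three per-well amounts into 6 mm wells. Incubation was 37 °C for 24 h, then inhibition zone diameter was read in mm. DMSO served as the negative control. Runs were in duplicate and averaged.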

Assay [2] concerns Aspergillus niger. The assay is described as follows: Antifungal activity against Aspergillus niger assessed as inhibition of spore germination at 50 ug/well after 48 hrs by agar well diffusion method. To be noted: for zone of inhibition at 50 µg/disc: read-out: DIZ. The essentials: (§2)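 Well diffusion using 6 mm bored wells loaded with DMSO solutions at three per-well amounts, with a DMSO negative control. Plates were held at 28 °C for 48 h, then zone of inhibition diameter was measured in mm. Runs were in duplicate and averaged.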

The test system of assay [3] is Staphylococcus aureus. The assay is described as follows: Antibacterial activity against Staphylococcus aureus assessed as growth inhibition at 25 ug/well after 24 hrs by agar well diffusion method. The settings on record: for zone of inhibition at 25 µg/disc: read-out: DIZ. The essentials:
as §1

For assay [4], the system named is Staphylococcus aureus. The assay is described as follows: Antibacterial activity against Staphylococcus aureus assessed as growth inhibition at 100 ug/well after 24 hrs by agar well diffusion method. To be noted: for zone of inhibition at 100 µg/disc: read-out: DIZ. An outline of the steps: as §1
In assay [5] the test system is Aspergillus niger. The assay is described as follows: Antifungal activity against Aspergillus niger assessed as inhibition of spore germination at 25 ug/well after 48 hrs by agar well diffusion method. To be noted: for zone of inhibition at 25 µg/disc: read-out: DIZ. An outline of the steps:
as §2

Assay [6] has as its system Bacillus subtilis. The experiment in a line: Antibacterial activity against Bacillus subtilis assessed as growth inhibition at 100 ug/well after 24 hrs by agar well diffusion method. To be noted: for zone of inhibition at 100 µg/disc: read-out: DIZ. The essentials: as §1
Assay [7] deals with Bacillus subtilis. The assay is described as follows: Antibacterial activity against Bacillus subtilis assessed as growth inhibition at 25 ug/well after 24 hrs by agar well diffusion method. The settings on record: for zone of inhibition at 25 µg/disc: read-out: DIZ. An outline of the steps: as §1
For assay [8], the system named is Staphylococcus aureus. The assay is described as follows: Antibacterial activity against Staphylococcus aureus assessed as growth inhibition at 50 ug/well after 24 hrs by agar well diffusion method. The settings on record: for zone of inhibition at 50 µg/disc: read-out: DIZ. An outline of the steps: as §1
For assay [9], the system named is Klebsiella pneumoniae. The experiment in a line: Antibacterial activity against Klebsiella pneumoniae assessed as growth inhibition at 100 ug/well after 24 hrs by agar well diffusion method. The settings on record: for zone of inhibition at 100 µg/disc: read-out: DIZ. The essentials:
as §1

Assay [10] concerns Klebsiella pneumoniae. The assay is described as follows: Antibacterial activity against Klebsiella pneumoniae assessed as growth inhibition at 50 ug/well after 24 hrs by agar well diffusion method. The settings on record: for zone of inhibition at 50 µg/disc: read-out: DIZ. The essentials:
as §1

Assay [11] has as its system Bacillus subtilis. The assay is described as follows: Antibacterial activity against Bacillus subtilis assessed as growth inhibition at 50 ug/well after 24 hrs by agar well diffusion method. The settings on record: for zone of inhibition at 50 µg/disc: read-out: DIZ. An outline of the steps: as §1
Assay [12] concerns Pseudomonas aeruginosa. The experiment in a line: Antibacterial activity against Pseudomonas aeruginosa assessed as growth inhibition at 25 ug/well after 24 hrs by agar well diffusion method. To be noted: for zone of inhibition at 25 µg/disc: read-out: DIZ. The essentials:
as §1

In assay [13] the test system is Klebsiella pneumoniae. The experiment in a line: Antibacterial activity against Klebsiella pneumoniae assessed as growth inhibition at 25 ug/well after 24 hrs by agar well diffusion method. To be noted: for zone of inhibition at 25 µg/disc: read-out: DIZ. The essentials:
as §1

In assay [14] the test system is Pseudomonas aeruginosa. The assay is described as follows: Antibacterial activity against Pseudomonas aeruginosa assessed as growth inhibition at 100 ug/well after 24 hrs by agar well diffusion method. The settings on record: for zone of inhibition at 100 µg/disc: read-out: DIZ. An outline of the steps: as §1

Molecules are shown by their SMILES. Calls of active or inactive are those of the source. No cut-off for these calls is given here.

For the compound `NC(=S)n1nc(Nc2nc(-c3ccccc3)cs2)cc1-c1ccccc1`, the zone of inhibition at 50 µg/disc in the assay with Pseudomonas aeruginosa [1] was 15 mm; in the assay on Aspergillus niger [2], 19 mm; in the assay with Staphylococcus aureus [8], 25 mm; in the assay with Klebsiella pneumoniae [10], 25 mm; in the assay with Bacillus subtilis [11], 22 mm. The zone of inhibition at 25 µg/disc in the assay on Staphylococcus aureus [3] is 22 mm; in the assay on Aspergillus niger [5], 17 mm; with Bacillus subtilis [7], 21 mm; with Pseudomonas aeruginosa [12] it was 12 mm; with Klebsiella pneumoniae [13] it was 23 mm. Besides, the zone of inhibition at 100 µg/disc stood at 26 mm in the assay on Staphylococcus aureus [4], 24 mm in the assay on Bacillus subtilis [6], 28 mm in the assay on Klebsiella pneumoniae [9] and 17 mm in the assay with Pseudomonas aeruginosa [14].
As to `Cc1ccc(-c2coc(Nc3cc(-c4ccc(C)cc4)n(C(N)=S)n3)n2)cc1`, the “growth inhibition (GI)” value in the assay with Pseudomonas aeruginosa [1], in the assay with Staphylococcus aureus [3], in the assay on Aspergillus niger [5], with Bacillus subtilis [7], with Staphylococcus aureus [8] and with Pseudomonas aeruginosa [12] was “inactive” each time. Besides, the “growth inhibition (GI)” value in the assay on Klebsiella pneumoniae [13] and in the assay with Pseudomonas aeruginosa [14] was “inactive” throughout. Further, the zone of inhibition at 50 µg/disc in the assay on Aspergillus niger [2] amounted to 6 mm; in the assay on Klebsiella pneumoniae [10], 7 mm; with Bacillus subtilis [11] it was 7 mm. The results for the zone of inhibition at 100 µg/disc in the assay with Staphylococcus aureus [4], in the assay with Bacillus subtilis [6] and with Klebsiella pneumoniae [9] were 6 mm, 8 mm and 8 mm, respectively.
With `Cc1ccc(-c2coc(Nc3cc(-c4ccc(C)cc4)n(-c4nc(-c5ccc(C)cc5)cs4)n3)n2)cc1`, the “growth inhibition (GI)” value in the assay with Pseudomonas aeruginosa [1], with Staphylococcus aureus [3], in the assay on Pseudomonas aeruginosa [12] and with Pseudomonas aeruginosa [14] was “inactive” in each case. In addition, the zone of inhibition at 50 µg/disc in the assay with Aspergillus niger [2] is 8 mm; in the assay with Staphylococcus aureus [8] it was 6 mm; in the assay with Klebsiella pneumoniae [10], 8 mm; in the assay with Bacillus subtilis [11] it was 8 mm. Also, the zone of inhibition at 100 µg/disc stood at 8 mm in the assay on Staphylococcus aureus [4], 9 mm in the assay with Bacillus subtilis [6] and 10 mm in the assay with Klebsiella pneumoniae [9]. Also, the zone of inhibition at 25 µg/disc in the assay on Aspergillus niger [5], in the assay on Bacillus subtilis [7] and in the assay with Klebsiella pneumoniae [13] was 6 mm each time.
For `NC(=S)N1N=C(Nc2nc(-c3ccc(Cl)cc3)cs2)C[C@@H]1c1ccc(Cl)cc1`, the “growth inhibition (GI)” value with Pseudomonas aeruginosa [1], in the assay on Staphylococcus aureus [3], with Staphylococcus aureus [4], with Aspergillus niger [5], in the assay on Bacillus subtilis [6] and in the assay on Bacillus subtilis [7] was “inactive” each time. Besides, the “growth inhibition (GI)” value with Staphylococcus aureus [8], in the assay with Klebsiella pneumoniae [9], with Klebsiella pneumoniae [10], with Bacillus subtilis [11], in the assay on Pseudomonas aeruginosa [12] and in the assay on Klebsiella pneumoniae [13] was “inactive” throughout. For the same compound, the “growth inhibition (GI)” value with Pseudomonas aeruginosa [14] was “inactive”. Besides, in the assay with Aspergillus niger [2], the zone of inhibition entry is “inactive”.
Consider `NC(=S)N1N=C(Nc2nc(-c3ccccc3)co2)C[C@@H]1c1ccccc1`, for which the “growth inhibition (GI)” value in the assay with Pseudomonas aeruginosa [1], with Staphylococcus aureus [3], in the assay on Staphylococcus aureus [4], with Aspergillus niger [5], in the assay on Bacillus subtilis [6] and in the assay on Bacillus subtilis [7] was “inactive” throughout. The “growth inhibition (GI)” value in the assay on Staphylococcus aureus [8], with Klebsiella pneumoniae [9], in the assay on Klebsiella pneumoniae [10], in the assay on Bacillus subtilis [11], with Pseudomonas aeruginosa [12] and in the assay with Klebsiella pneumoniae [13] was “inactive” in each case. Besides, the “growth inhibition (GI)” value with Pseudomonas aeruginosa [14] is “inactive”. In the assay on Aspergillus niger [2], the zone of inhibition result is “inactive”.
As for `Cc1ccc(-c2c[nH]c(Nc3cc(-c4ccc(C)cc4)n(C(N)=S)n3)n2)cc1`, the “growth inhibition (GI)” value with Pseudomonas aeruginosa [1] and with Pseudomonas aeruginosa [12] was “inactive” in each case. Further, the zone of inhibition at 50 µg/disc with Aspergillus niger [2] stood at 15 mm; with Staphylococcus aureus [8] it was 12 mm; with Klebsiella pneumoniae [10], 12 mm; with Bacillus subtilis [11] it was 10 mm. Moreover, the zone of inhibition at 25 µg/disc in the assay with Staphylococcus aureus [3] was 10 mm; in the assay on Aspergillus niger [5] it was 14 mm; in the assay with Bacillus subtilis [7] it was 9 mm; in the assay with Klebsiella pneumoniae [13] it was 10 mm. The zone of inhibition at 100 µg/disc with Staphylococcus aureus [4] turned out to be 14 mm; with Bacillus subtilis [6] it was 13 mm; in the assay with Klebsiella pneumoniae [9], 14 mm; with Pseudomonas aeruginosa [14], 7 mm.
With `NC(=S)N1N=C(Nc2nc(-c3ccccc3)c[nH]2)C[C@@H]1c1ccccc1`, the “growth inhibition (GI)” value in the assay on Pseudomonas aeruginosa [1], in the assay on Staphylococcus aureus [3], in the assay on Staphylococcus aureus [4], with Aspergillus niger [5], in the assay with Bacillus subtilis [6] and in the assay with Bacillus subtilis [7] was “inactive” throughout. Also, the “growth inhibition (GI)” value with Staphylococcus aureus [8], with Klebsiella pneumoniae [10], in the assay on Bacillus subtilis [11], with Pseudomonas aeruginosa [12], in the assay with Klebsiella pneumoniae [13] and in the assay with Pseudomonas aeruginosa [14] was “inactive” in each case. Also, the zone of inhibition entry with Aspergillus niger [2] was “inactive”. For the same compound, the zone of inhibition at 100 µg/disc in the assay with Klebsiella pneumoniae [9] amounted to 6 mm.
As for `NC(=S)n1nc(Nc2nc(-c3ccc(Cl)cc3)cs2)cc1-c1ccc(Cl)cc1`, the zone of inhibition at 50 µg/disc worked out at 16 mm with Pseudomonas aeruginosa [1]; 22 mm with Aspergillus niger [2]; 26 mm in the assay on Staphylococcus aureus [8]; 28 mm in the assay on Klebsiella pneumoniae [10]; 25 mm in the assay with Bacillus subtilis [11]. Also, the zone of inhibition at 25 µg/disc in the assay with Staphylococcus aureus [3] came to 24 mm; with Aspergillus niger [5], 20 mm; with Bacillus subtilis [7] it was 22 mm; with Pseudomonas aeruginosa [12], 14 mm; in the assay with Klebsiella pneumoniae [13], 26 mm. Further, the zone of inhibition at 100 µg/disc in the assay on Staphylococcus aureus [4] was determined as 29 mm; in the assay on Bacillus subtilis [6] it was 26 mm; in the assay with Klebsiella pneumoniae [9], 31 mm; with Pseudomonas aeruginosa [14], 18 mm.
Take `Cc1ccc(-c2csc(Nc3cc(-c4ccc(C)cc4)n(-c4nc(-c5ccc(C)cc5)cs4)n3)n2)cc1`: the zone of inhibition at 50 µg/disc in the assay with Pseudomonas aeruginosa [1] was determined as 8 mm; in the assay with Aspergillus niger [2], 16 mm; in the assay on Staphylococcus aureus [8] it was 15 mm; in the assay on Klebsiella pneumoniae [10], 15 mm; with Bacillus subtilis [11] it was 15 mm. The zone of inhibition at 25 µg/disc is 14 mm in the assay on Staphylococcus aureus [3]; 15 mm in the assay on Aspergillus niger [5]; 14 mm with Bacillus subtilis [7]; 7 mm in the assay with Pseudomonas aeruginosa [12]; 14 mm with Klebsiella pneumoniae [13]. In addition, the zone of inhibition at 100 µg/disc turned out to be 18 mm with Staphylococcus aureus [4], 18 mm in the assay on Bacillus subtilis [6], 18 mm with Klebsiella pneumoniae [9] and 11 mm in the assay on Pseudomonas aeruginosa [14].
